The nature of series [1]: Cytotoxicity against human HT-29 cells measured after 12 hrs by CellTiter-Glo Luminescent assay. The format is cell-based.
In series [2] the target is T1, Receptor-interacting serine/threonine-protein kinase 1 (Homo sapiens, UniProt Q13546).
T1 sequence (Q13546 whole entry): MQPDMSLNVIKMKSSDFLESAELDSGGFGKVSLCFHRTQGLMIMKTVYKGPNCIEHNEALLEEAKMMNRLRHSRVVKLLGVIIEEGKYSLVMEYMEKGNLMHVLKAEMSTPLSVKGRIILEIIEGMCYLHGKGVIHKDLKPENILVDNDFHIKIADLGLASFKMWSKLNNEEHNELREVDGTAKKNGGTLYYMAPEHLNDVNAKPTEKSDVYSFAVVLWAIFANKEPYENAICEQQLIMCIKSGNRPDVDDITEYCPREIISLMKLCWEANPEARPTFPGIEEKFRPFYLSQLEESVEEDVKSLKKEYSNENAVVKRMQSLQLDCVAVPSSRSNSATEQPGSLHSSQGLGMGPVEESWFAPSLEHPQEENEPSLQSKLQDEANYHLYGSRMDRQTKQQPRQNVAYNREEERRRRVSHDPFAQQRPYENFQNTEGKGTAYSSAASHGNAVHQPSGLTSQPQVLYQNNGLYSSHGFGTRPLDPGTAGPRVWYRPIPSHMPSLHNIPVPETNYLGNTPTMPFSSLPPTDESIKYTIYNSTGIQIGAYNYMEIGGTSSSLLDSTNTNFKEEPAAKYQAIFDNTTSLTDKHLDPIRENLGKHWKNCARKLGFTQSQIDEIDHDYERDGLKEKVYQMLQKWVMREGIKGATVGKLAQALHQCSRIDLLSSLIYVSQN
Nature of the series: Binding affinity to wild-type human partial length RIPK1 (M1 to K305 residues) expressed in bacterial expression system at 5 uM after 1 hr by quantitative PCR based KINOMEscan assay.

Series [3] has as its target Epidermal growth factor receptor (Homo sapiens) (UniProt P00533). Nature of the series: Inhibition of wild-type human partial length EGFR (R669 to V1011 residues) expressed in bacterial expression system assessed as enzyme remaining activity at 1000 nM by Kinomescan method relative to control. An outline of the steps: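 KINOMEscan binding competition. […] Incubation was 1 h at room temperature with shaking, then bead wash and elution with 0.5 μM nonbiotinylated ligand for 30 min. Eluted kinase was quantified by qPCR. Compound was diluted from 40× DMSO stocks to 1000 nM final.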

The target in series [4] is Mitogen-activated protein kinase 3 (Homo sapiens) (UniProt P27361). Nature of the series: Inhibition of wild-type human full length ERK1 (M1 to P379 residues) expressed in bacterial expression system assessed as enzyme remaining activity at 1000 nM by Kinomescan method relative to control.
Sequence of Mitogen-activated protein kinase 3 (Homo sapiens) (P27361 whole entry, the tested form may be a part): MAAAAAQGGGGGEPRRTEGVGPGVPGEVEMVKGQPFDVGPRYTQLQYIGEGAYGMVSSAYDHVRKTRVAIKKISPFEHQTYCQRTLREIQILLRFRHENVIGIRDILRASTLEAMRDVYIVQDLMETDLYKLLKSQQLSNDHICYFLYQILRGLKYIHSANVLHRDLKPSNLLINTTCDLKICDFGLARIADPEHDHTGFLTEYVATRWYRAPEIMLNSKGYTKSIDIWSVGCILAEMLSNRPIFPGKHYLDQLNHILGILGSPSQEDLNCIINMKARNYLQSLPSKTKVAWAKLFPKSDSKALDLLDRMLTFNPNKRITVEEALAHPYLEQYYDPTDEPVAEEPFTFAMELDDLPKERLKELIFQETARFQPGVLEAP
Series [5] concerns the target Fibroblast growth factor receptor 2 (Homo sapiens) (UniProt P21802). Nature of the series: Inhibition of wild-type human partial length FGFR2 (D457 to E769 residues) expressed in bacterial expression system assessed as enzyme remaining activity at 1000 nM by Kinomescan method relative to control.
The target in series [6] is Fibroblast growth factor receptor 3 (Homo sapiens) (UniProt P22607). Put plainly: Inhibition of wild-type human partial length FGFR3 (R442 to S771 residues) expressed in bacterial expression assessed as enzyme remaining activity at 1000 nM by Kinomescan method relative to control.
Series [7] addresses Cyclin-dependent kinase 2 (Homo sapiens) (UniProt P24941). Put plainly: Inhibition of wild-type human full length CDK2 (M1 to L298 residues) expressed in bacterial expression system assessed as enzyme remaining activity at 1000 nM by Kinomescan method relative to control.
The target of series [8] is Glycogen synthase kinase-3 beta (Homo sapiens) (UniProt P49841). Put plainly: Inhibition of wild-type human full length GSK3B (M1 to T433 residues) expressed in mammalian expression system assessed as enzyme remaining activity at 1000 nM by Kinomescan method relative to control.
Sequence of Glycogen synthase kinase-3 beta (Homo sapiens) (P49841 whole entry, looked up, the tested form may be a part): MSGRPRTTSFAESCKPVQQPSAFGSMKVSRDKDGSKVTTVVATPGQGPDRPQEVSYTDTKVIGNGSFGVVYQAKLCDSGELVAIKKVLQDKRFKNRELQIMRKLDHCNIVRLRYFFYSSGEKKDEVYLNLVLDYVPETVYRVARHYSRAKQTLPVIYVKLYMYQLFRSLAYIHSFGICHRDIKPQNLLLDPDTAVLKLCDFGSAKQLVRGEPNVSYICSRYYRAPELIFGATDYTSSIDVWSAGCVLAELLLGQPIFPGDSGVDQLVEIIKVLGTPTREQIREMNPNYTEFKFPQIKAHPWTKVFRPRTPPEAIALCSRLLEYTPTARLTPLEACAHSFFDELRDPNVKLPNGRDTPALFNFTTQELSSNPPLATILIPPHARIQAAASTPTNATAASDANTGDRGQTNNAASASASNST
Series [9] has as its target MAP kinase-activated protein kinase 2 (Homo sapiens) (UniProt P49137). Put plainly: Inhibition of wild-type human partial length MAPKAPK2 (V48 to D345 residues) expressed in bacterial expression system assessed as enzyme remaining activity at 1000 nM by Kinomescan method relative to control.
The target in series [10] is Inhibitor of nuclear factor kappa-B kinase subunit alpha (Homo sapiens) (UniProt O15111). Put plainly: Inhibition of wild-type human full length IKK-alpha (M1 to E745 residues) expressed in mammalian expression system assessed as enzyme remaining activity at 1000 nM by Kinomescan method relative to control.
In series [11] the target is Platelet-derived growth factor receptor alpha (Homo sapiens) (UniProt P16234). Nature of the series: Inhibition of wild-type human partial length PDGFRA (V575 to D1002 residues) expressed in mammalian expression system assessed as enzyme remaining activity at 1000 nM by Kinomescan method relative to control.
Sequence of Platelet-derived growth factor receptor alpha (Homo sapiens) (P16234 whole entry, the tested form may be a part): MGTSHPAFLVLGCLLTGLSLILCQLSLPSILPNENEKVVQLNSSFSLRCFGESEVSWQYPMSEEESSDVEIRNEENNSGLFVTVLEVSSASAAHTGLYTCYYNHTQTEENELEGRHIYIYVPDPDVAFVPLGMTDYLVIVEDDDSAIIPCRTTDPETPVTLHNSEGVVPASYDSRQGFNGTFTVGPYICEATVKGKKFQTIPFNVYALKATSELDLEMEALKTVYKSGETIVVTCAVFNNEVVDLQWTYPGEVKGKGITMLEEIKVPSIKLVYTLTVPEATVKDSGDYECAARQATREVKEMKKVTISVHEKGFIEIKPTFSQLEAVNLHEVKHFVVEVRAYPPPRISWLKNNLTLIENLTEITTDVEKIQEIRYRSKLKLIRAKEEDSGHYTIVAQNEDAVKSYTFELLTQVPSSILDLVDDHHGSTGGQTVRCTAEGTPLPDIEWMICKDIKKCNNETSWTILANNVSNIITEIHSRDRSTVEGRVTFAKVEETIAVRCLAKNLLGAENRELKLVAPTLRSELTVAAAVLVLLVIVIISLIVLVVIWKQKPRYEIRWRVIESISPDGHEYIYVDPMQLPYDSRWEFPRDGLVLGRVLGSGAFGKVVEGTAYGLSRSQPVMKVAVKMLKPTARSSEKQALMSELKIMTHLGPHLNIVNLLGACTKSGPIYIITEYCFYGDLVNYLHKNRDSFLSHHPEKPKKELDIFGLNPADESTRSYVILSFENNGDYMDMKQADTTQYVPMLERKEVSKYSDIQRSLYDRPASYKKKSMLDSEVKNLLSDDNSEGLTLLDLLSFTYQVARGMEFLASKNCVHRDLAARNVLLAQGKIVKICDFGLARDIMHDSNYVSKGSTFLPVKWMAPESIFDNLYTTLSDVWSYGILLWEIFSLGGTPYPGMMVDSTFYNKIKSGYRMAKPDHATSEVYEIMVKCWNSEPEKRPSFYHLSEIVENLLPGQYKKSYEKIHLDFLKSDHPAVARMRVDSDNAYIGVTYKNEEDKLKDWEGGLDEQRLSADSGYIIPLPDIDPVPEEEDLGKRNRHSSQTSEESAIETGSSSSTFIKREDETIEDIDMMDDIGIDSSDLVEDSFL
Series [12] has as its target Platelet-derived growth factor receptor beta (Homo sapiens) (UniProt P09619). Nature of the series: Inhibition of wild-type human partial length PDGFRB (V582 to Y1009 residues) expressed in bacterial expression system assessed as enzyme remaining activity at 1000 nM by Kinomescan method relative to control.
In series [13] the target is Proto-oncogene tyrosine-protein kinase Src (Homo sapiens) (UniProt P12931). Put plainly: Inhibition of wild-type human partial length SRC (L240 to L536 residues) expressed in bacterial expression system assessed as enzyme remaining activity at 1000 nM by Kinomescan method relative to control.
Sequence of Proto-oncogene tyrosine-protein kinase Src (Homo sapiens) (P12931 2-536 limits assumed): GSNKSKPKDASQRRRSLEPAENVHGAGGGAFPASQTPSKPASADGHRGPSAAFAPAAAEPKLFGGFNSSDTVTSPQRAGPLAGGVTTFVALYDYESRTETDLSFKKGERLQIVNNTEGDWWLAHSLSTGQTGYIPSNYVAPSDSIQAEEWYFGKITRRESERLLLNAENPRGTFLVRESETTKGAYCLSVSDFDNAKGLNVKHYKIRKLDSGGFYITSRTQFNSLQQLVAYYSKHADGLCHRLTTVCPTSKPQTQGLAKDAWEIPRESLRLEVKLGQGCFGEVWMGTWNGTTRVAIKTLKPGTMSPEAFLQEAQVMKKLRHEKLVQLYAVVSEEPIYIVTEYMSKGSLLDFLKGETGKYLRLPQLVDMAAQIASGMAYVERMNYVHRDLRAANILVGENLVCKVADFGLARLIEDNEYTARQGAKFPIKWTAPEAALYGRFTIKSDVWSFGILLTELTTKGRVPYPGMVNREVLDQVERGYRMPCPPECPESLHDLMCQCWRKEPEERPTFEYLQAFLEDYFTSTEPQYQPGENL
In series [14] the target is T1, Receptor-interacting serine/threonine-protein kinase 1. Put plainly: Inhibition of RIPK1 phosphorylation in TNFalpha/smac mimetic/Z-VAD-fmk stimulated human HT-29 cells at 1 uM treated prior to TNFalpha/smac mimetic/Z-VAD-fmk stimulation and measured after 2 to 4 hrs by SDS-PAGE based immunoblot assay. The format is cell-based. Conditions: ht-29, 1 µM; call rule not given here.
Series [15] can be described thus: Half-life in Sprague-Dawley rat at 1 mg/kg, iv by LC-tandem mass spectrometry analysis. The format is ADME, organism-based. Particulars: in vivo. An outline of the steps: (§1)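 Male Sprague-Dawley rats dosed once i.v. at 1 mg/kg or intragastrically at 5 mg/kg. Compound dissolved in 5% DMSO, 10% Tween 80, 75% physiological saline at 0.2 and 1 mg/mL. Blood taken at several time points, plasma spun at 4 °C, stored at -80 °C, assayed by LC/MS/MS. Parameters from individual animals by noncompartmental analysis.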

The nature of series [16]: Tmax in Sprague-Dawley rat at 5 mg/kg, po by LC-tandem mass spectrometry analysis. Conditions: in vivo. It counts as ADME, organism-based. In a few lines: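 Male Sprague-Dawley rats received compound iv (1 mg/kg) or intragastrically (5 mg/kg). The vehicle was 5% DMSO, 10% Tween 80 and 75% saline, at 0.2 or 1 mg/mL. Blood was sampled at several time points and centrifuged at 4 °C. Plasma was stored at -80 °C and analysed by LC/MS/MS. Parameters were derived by noncompartmental analysis of individual animal data.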

Series [17] in a line: AUC (0 to infinity) in Sprague-Dawley rat at 5 mg/kg, po by LC-tandem mass spectrometry analysis. The format is ADME, organism-based. Set-up: dose 5 mg/kg, time infinity, route oral. Particulars: in vivo. In a few lines: as §1
For a further series, the system named is HT-29. Nature of the series: Anti-necroptotic activity in human HT-29 cells assessed as inhibition of […]/SM-164/Z-VAD-fmk-induced necroptosis measured after 16 hrs by celltiter-glo luminescent cell viability assay. Conditions: HT-29, 16 h.

Sequence of Platelet-derived growth factor receptor beta (Homo sapiens) (P09619 whole entry, the tested form may be a part): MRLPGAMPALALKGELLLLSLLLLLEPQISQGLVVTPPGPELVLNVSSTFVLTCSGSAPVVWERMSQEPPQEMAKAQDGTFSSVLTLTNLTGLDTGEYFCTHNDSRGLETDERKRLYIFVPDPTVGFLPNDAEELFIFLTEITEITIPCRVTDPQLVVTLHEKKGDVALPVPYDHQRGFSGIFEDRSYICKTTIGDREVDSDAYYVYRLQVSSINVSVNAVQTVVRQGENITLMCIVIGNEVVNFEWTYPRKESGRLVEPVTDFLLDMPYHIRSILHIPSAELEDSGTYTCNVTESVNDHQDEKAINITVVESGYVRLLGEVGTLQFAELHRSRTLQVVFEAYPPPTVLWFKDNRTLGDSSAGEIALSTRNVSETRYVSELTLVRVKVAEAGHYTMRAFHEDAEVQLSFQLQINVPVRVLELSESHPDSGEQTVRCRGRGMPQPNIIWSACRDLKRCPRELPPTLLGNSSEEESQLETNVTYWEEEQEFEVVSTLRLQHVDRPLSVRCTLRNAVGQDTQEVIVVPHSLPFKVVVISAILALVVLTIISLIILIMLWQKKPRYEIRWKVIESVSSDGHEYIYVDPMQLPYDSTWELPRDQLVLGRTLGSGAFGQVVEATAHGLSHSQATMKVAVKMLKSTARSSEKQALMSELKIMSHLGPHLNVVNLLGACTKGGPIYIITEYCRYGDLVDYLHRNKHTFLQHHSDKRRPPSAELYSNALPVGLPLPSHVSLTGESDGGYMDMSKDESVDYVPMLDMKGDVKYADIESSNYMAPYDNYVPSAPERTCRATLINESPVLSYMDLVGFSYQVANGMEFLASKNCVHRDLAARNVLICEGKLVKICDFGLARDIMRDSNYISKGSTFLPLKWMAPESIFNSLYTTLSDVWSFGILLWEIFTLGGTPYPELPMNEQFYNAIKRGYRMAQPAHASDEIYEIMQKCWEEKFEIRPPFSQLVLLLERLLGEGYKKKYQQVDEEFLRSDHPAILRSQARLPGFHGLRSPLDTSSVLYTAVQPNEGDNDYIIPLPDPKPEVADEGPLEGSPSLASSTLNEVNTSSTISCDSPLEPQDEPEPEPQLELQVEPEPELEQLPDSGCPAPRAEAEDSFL
Sequence of Epidermal growth factor receptor (Homo sapiens) (P00533 whole entry, the tested form may be a part): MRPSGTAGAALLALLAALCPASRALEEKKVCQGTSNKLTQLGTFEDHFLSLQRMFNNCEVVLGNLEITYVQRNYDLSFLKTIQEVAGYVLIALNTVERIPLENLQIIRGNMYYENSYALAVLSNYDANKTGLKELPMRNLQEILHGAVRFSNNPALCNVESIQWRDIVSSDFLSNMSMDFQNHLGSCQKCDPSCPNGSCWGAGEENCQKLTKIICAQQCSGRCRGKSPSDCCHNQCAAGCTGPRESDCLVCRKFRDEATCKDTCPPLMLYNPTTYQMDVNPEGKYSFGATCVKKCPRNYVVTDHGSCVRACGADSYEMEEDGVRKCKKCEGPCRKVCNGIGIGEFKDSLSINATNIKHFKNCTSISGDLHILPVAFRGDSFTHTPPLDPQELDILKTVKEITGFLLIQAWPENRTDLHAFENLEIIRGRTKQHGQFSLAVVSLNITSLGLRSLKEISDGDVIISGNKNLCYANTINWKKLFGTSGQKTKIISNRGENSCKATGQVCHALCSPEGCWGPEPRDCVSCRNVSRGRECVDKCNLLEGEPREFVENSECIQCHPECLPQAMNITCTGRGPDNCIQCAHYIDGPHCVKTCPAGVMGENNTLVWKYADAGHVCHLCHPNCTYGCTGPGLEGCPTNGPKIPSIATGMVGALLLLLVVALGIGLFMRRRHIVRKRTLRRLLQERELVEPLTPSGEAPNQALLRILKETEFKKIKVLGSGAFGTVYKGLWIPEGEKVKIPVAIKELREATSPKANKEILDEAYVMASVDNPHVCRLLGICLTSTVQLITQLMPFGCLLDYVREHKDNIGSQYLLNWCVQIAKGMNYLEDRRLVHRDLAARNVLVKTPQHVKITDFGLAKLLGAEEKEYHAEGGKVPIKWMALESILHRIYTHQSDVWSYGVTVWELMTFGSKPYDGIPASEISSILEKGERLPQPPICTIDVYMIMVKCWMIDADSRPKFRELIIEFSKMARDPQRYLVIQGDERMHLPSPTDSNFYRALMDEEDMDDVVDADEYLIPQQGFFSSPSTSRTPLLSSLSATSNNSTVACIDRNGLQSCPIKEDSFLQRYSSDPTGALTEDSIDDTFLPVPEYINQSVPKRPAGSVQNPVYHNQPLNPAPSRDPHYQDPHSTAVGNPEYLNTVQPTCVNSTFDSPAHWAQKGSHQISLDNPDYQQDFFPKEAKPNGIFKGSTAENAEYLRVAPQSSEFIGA

On to `O=C(Nc1cccc(Br)c1)Nc1cc(Oc2ccc3nc(NC(=O)C4CC4)sc3c2)ccc1F`, for which, in [1], the CC50 at 12 h was above 50000 nM. The Activity entry in series [2] is “Not Active”; in [3], 33%; in series [4] it was 100%; in series [5], 22%; in series [6], 62%; in series [7], 93%. In addition, the Activity in series [8] is 100%; in series [9], 100%; in series [10], 100%; in series [11], 5.3%; in series [12] it was 0%; in series [13] it was 0%. For the same molecule, in series [14], the “inhibition (INH)” value is recorded as “Not Active”. The molecule also gave a half-life in series [15] of 15.4 h. The Tmax in series [16] worked out at 8.67 h. This molecule showed a total exposure AUC(0-inf) in [17] of 9320 ng·h/mL. For the same molecule, in the series with HT-29, the EC50 turned out to be 440 nM.

Source of the values: ChEMBL document CHEMBL4406794, “N-(7-Cyano-6-(4-fluoro-3-(2-(3-(trifluoromethyl)phenyl)acetamido)phenoxy)benzo[d]thiazol-2-yl)cyclopropanecarboxamide (TAK-632) Analogues as Novel Necroptosis Inhibitors by Targeting Receptor-Interacting Protein Kinase 3 (RIPK3): Synthesis, Structure-Activity Relationships, and in Vivo Efficacy” (J Med Chem, 2019).
